Reference: ChEMBL document CHEMBL5058577, “EUbOPEN Chemogenomics Library 2 (Multiplex)” (2022)

System: Fibroblast
Assay: Multiplex assay against human fibroblast
Assay type: toxicity, cell-based
Procedure, shortened: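 Cells stained live at seeding with Hoechst33342, BioTracker Green Microtubule Cytoskeleton Dye, MitoTracker Red and Annexin V Alexa Fluor 680 were imaged on a CQ1 microscope at 37°C and 5% CO2 after compound addition. Their classification by CellPathfinder machine-learning gating ran from Hoechst high-intensity objects versus normal cells, to healthy, pyknosed or fragmented nuclei among normal cells, to mitotic or apoptotic among pyknosed cells. Tubulin, mitochondrial-mass and membrane-permeability phenotypes are per cents of healthy-nucleus cells.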

[1] = 12 h, 1 µM, compound concentration 1 uM, replicate 1
[2] = 12 h, 1 µM, compound concentration 1 uM, replicate 2
[3] = 12 h, 10 µM, compound concentration 10 uM, replicate 1
[4] = 12 h, 10 µM, compound concentration 10 uM, replicate 2
[5] = 24 h, 1 µM, compound concentration 1 uM, replicate 1
[6] = 24 h, 1 µM, compound concentration 1 uM, replicate 2
[7] = 24 h, 10 µM, compound concentration 10 uM, replicate 1
[8] = 24 h, 10 µM, compound concentration 10 uM, replicate 2
[9] = 48 h, 1 µM, compound concentration 1 uM, replicate 1
[10] = 48 h, 1 µM, compound concentration 1 uM, replicate 2
[11] = 48 h, 10 µM, compound concentration 10 uM, replicate 1
[12] = 48 h, 10 µM, compound concentration 10 uM, replicate 2

For Cl.Clc1ccc2nsnc2c1NC1=NCCN1 [TIZANIDINE HYDROCHLORIDE], the “Population Apoptotic (%)” value [1] was 38%, the “Population Fragmented Nuclei (%)” value [1] was 10% and the “Population Healthy Nuclei (%)” value [1] was 72%. For the same compound, the “Population Hoechst High Intensity Objects (%)” value [1] was 3%, the “Population Membrane Permeable-Phenotype (%)” value [1] was 0% and the “Population Mitochondria Different-Phenotype (%)” value [1] was 4%. The “Population Mitotic Cells (%)” value [1] was 61%, the “Population Normal (%)” value [1] was 96% and the “Population Pyknosed Nuclei (%)” value [1] was 17%. For the same compound, the “Population Tubulin-Different-Phenotype (%)” value [1] was 21%, the “Total Cell Count” value [1] was 155 and the “Population Apoptotic (%)” value [2] was 33%. For the same compound, the “Population Fragmented Nuclei (%)” value [2] was 24%, the “Population Healthy Nuclei (%)” value [2] was 49% and the “Population Hoechst High Intensity Objects (%)” value [2] was 4%. For the same compound, the “Population Membrane Permeable-Phenotype (%)” value [2] was 5%, the “Population Mitochondria Different-Phenotype (%)” value [2] was 5% and the “Population Mitotic Cells (%)” value [2] was 66%. The “Population Normal (%)” value [2] was 95%, the “Population Pyknosed Nuclei (%)” value [2] was 25% and the “Population Tubulin-Different-Phenotype (%)” value [2] was 50%. For the same compound, the “Total Cell Count” value [2] was 182, the “Population Apoptotic (%)” value [3] was 36% and the “Population Fragmented Nuclei (%)” value [3] was 18%. For the same compound, the “Population Healthy Nuclei (%)” value [3] was 60%, the “Population Hoechst High Intensity Objects (%)” value [3] was 4% and the “Population Membrane Permeable-Phenotype (%)” value [3] was 0%. For the same compound, the “Population Mitochondria Different-Phenotype (%)” value [3] was 8%, the “Population Mitotic Cells (%)” value [3] was 64% and the “Population Normal (%)” value [3] was 95%. The “Population Pyknosed Nuclei (%)” value [3] was 20%, the “Population Tubulin-Different-Phenotype (%)” value [3] was 29% and the “Total Cell Count” value [3] was 129. For the same compound, the “Population Apoptotic (%)” value [4] was 21%, the “Population Fragmented Nuclei (%)” value [4] was 24% and the “Population Healthy Nuclei (%)” value [4] was 45%. For the same compound, the “Population Membrane Permeable-Phenotype (%)” value [4] was 7%, the “Population Mitochondria Different-Phenotype (%)” value [4] was 7% and the “Population Mitotic Cells (%)” value [4] was 78%. The “Population Pyknosed Nuclei (%)” value [4] was 29%, the “Population Tubulin-Different-Phenotype (%)” value [4] was 33% and the “Total Cell Count” value [4] was 143. For the same compound, the “Population Apoptotic (%)” value [5] was 52%, the “Population Fragmented Nuclei (%)” value [5] was 6% and the “Population Healthy Nuclei (%)” value [5] was 76%. The “Population Hoechst High Intensity Objects (%)” value [5] was 2%, the “Population Membrane Permeable-Phenotype (%)” value [5] was 0% and the “Population Mitochondria Different-Phenotype (%)” value [5] was 0%. The “Population Mitotic Cells (%)” value [5] was 47%, the “Population Normal (%)” value [5] was 97% and the “Population Pyknosed Nuclei (%)” value [5] was 16%. The “Population Tubulin-Different-Phenotype (%)” value [5] was 16%, the “Total Cell Count” value [5] was 146 and the “Population Apoptotic (%)” value [6] was 42%. The “Population Fragmented Nuclei (%)” value [6] was 26%, the “Population Healthy Nuclei (%)” value [6] was 49% and the “Population Hoechst High Intensity Objects (%)” value [6] was 4%. For the same compound, the “Population Membrane Permeable-Phenotype (%)” value [6] was 9%, the “Population Mitochondria Different-Phenotype (%)” value [6] was 4% and the “Population Mitotic Cells (%)” value [6] was 57%. The “Population Normal (%)” value [6] was 95%, the “Population Pyknosed Nuclei (%)” value [6] was 24% and the “Population Tubulin-Different-Phenotype (%)” value [6] was 50%. For the same compound, the “Total Cell Count” value [6] was 182, the “Population Apoptotic (%)” value [7] was 45% and the “Population Fragmented Nuclei (%)” value [7] was 19%. For the same compound, the “Population Healthy Nuclei (%)” value [7] was 60%, the “Population Hoechst High Intensity Objects (%)” value [7] was 1% and the “Population Membrane Permeable-Phenotype (%)” value [7] was 0%. For the same compound, the “Population Mitochondria Different-Phenotype (%)” value [7] was 5%, the “Population Mitotic Cells (%)” value [7] was 54% and the “Population Normal (%)” value [7] was 98%. For the same compound, the “Population Pyknosed Nuclei (%)” value [7] was 20%, the “Population Tubulin-Different-Phenotype (%)” value [7] was 20% and the “Total Cell Count” value [7] was 122. The “Population Apoptotic (%)” value [8] was 47%, the “Population Healthy Nuclei (%)” value [8] was 48% and the “Population Hoechst High Intensity Objects (%)” value [8] was 2%. For the same compound, the “Population Membrane Permeable-Phenotype (%)” value [8] was 9%, the “Population Mitochondria Different-Phenotype (%)” value [8] was 6% and the “Population Mitotic Cells (%)” value [8] was 52%. The “Population Normal (%)” value [8] was 97%, the “Population Pyknosed Nuclei (%)” value [8] was 32% and the “Population Tubulin-Different-Phenotype (%)” value [8] was 34%. The “Total Cell Count” value [8] was 135, the “Population Apoptotic (%)” value [9] was 47% and the “Population Fragmented Nuclei (%)” value [9] was 17%. The “Population Healthy Nuclei (%)” value [9] was 71%, the “Population Hoechst High Intensity Objects (%)” value [9] was 2% and the “Population Membrane Permeable-Phenotype (%)” value [9] was 2%. For the same compound, the “Population Mitochondria Different-Phenotype (%)” value [9] was 1%, the “Population Mitotic Cells (%)” value [9] was 52% and the “Population Normal (%)” value [9] was 97%. For the same compound, the “Population Pyknosed Nuclei (%)” value [9] was 10%, the “Population Tubulin-Different-Phenotype (%)” value [9] was 19% and the “Total Cell Count” value [9] was 167. The “Population Apoptotic (%)” value [10] was 55%, the “Population Fragmented Nuclei (%)” value [10] was 29% and the “Population Healthy Nuclei (%)” value [10] was 47%. For the same compound, the “Population Hoechst High Intensity Objects (%)” value [10] was 6%, the “Population Membrane Permeable-Phenotype (%)” value [10] was 6% and the “Population Mitochondria Different-Phenotype (%)” value [10] was 8%. For the same compound, the “Population Mitotic Cells (%)” value [10] was 44%, the “Population Normal (%)” value [10] was 93% and the “Population Pyknosed Nuclei (%)” value [10] was 23%. The “Population Tubulin-Different-Phenotype (%)” value [10] was 56%, the “Total Cell Count” value [10] was 166 and the “Population Apoptotic (%)” value [11] was 69%. The “Population Fragmented Nuclei (%)” value [11] was 26%, the “Population Healthy Nuclei (%)” value [11] was 56% and the “Population Hoechst High Intensity Objects (%)” value [11] was 2%. The “Population Membrane Permeable-Phenotype (%)” value [11] was 0%, the “Population Mitochondria Different-Phenotype (%)” value [11] was 5% and the “Population Mitotic Cells (%)” value [11] was 30%. The “Population Normal (%)” value [11] was 97%, the “Population Pyknosed Nuclei (%)” value [11] was 17% and the “Population Tubulin-Different-Phenotype (%)” value [11] was 26%. For the same compound, the “Total Cell Count” value [11] was 133, the “Population Apoptotic (%)” value [12] was 63% and the “Population Fragmented Nuclei (%)” value [12] was 35%. For the same compound, the “Population Healthy Nuclei (%)” value [12] was 42%, the “Population Membrane Permeable-Phenotype (%)” value [12] was 6% and the “Population Mitochondria Different-Phenotype (%)” value [12] was 11%. For the same compound, the “Population Mitotic Cells (%)” value [12] was 36%, the “Population Pyknosed Nuclei (%)” value [12] was 21% and the “Population Tubulin-Different-Phenotype (%)” value [12] was 44%. The “Total Cell Count” value [12] was 141.
